Data from ChEMBL document CHEMBL3877289, “New family of antimicrobial agents derived from 1,4-naphthoquinone” (Eur J Med Chem, 2016).
Converted amounts (≈) assume the structure as drawn.

Assays:
Pseudomonas aeruginosa = test: Antibacterial activity against Pseudomonas aeruginosa PCM 2562 after 20 hrs by microbroth dilution method; type: functional; conditions: PCM 2562, 20 h
In short: (§1)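 MIC by broth microdilution in Mueller–Hinton broth. Strains were pre-grown 24h at 37 °C with shaking at 180 rpm. Inoculum was 5x10^5 CFU/ml, exposed 20 h at 37 °C to compound (0.001 – 5 mg/ml, DMSO solvent). MIC was the lowest concentration inhibiting observable growth. Tetracycline served as reference. Triplicate.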

Salmonella bongori = test: Antibacterial activity against Salmonella bongori PCM 2552 after 20 hrs by microbroth dilution method; type: functional; conditions: PCM 2552, 20 h; in short: as §1
Staphylococcus aureus [1] = test: Antibacterial activity against Staphylococcus aureus ATCC 6538 after 20 hrs by microbroth dilution method; type: functional; conditions: ATCC 6538, 20 h; in short: as §1
Klebsiella pneumoniae = test: Antibacterial activity against Klebsiella pneumoniae PCM1 after 20 hrs by microbroth dilution method; type: functional; conditions: PCM1, 20 h; in short: as §1
Escherichia coli = test: Antibacterial activity against Escherichia coli ATCC 8739 after 20 hrs by microbroth dilution method; type: functional; conditions: ATCC 8739, 20 h; in short: as §1
Enterobacter cloacae = test: Antibacterial activity against Enterobacter cloacae PCM 2569 after 20 hrs by microbroth dilution method; type: functional; conditions: PCM 2569, 20 h; in short: as §1
[2] = Hemolytic activity in human erythrocytes at 1 to 250 ug/mL incubated for 1 hr; type: ADME, cell-based, Erythrocyte; conditions: read-out: Activity
In short: (§2)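 Human blood was collected into citrate dextrose anticoagulant. Erythrocytes were spun at 500×g for 10 min at 4 °C, then washed in PBS (10 mM phosphate, pH 7.5; 150 mM NaCl) until the supernatant was clear, and resuspended at 2%. 450 µl of suspension was mixed with compound in 50 µl DMSO (1 - 250 µg/ml), incubated 1h at 37 °C, spun at 5000×g for 10 min, and supernatant A415 was read. Controls: tetracycline and chloramphenicol negative, Triton X-100 (1%) positive.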

[3] = Hemolytic activity in human erythrocytes at 60 ug/mL incubated for 1 hr; type: ADME, cell-based, Erythrocyte; conditions: read-out: Activity; in short: as §2
Enterococcus faecalis = test: Antibacterial activity against Enterococcus faecalis PCM 2673 after 20 hrs by microbroth dilution method; type: functional; conditions: PCM 2673, 20 h; in short: as §1
Proteus vulgaris = test: Antibacterial activity against Proteus vulgaris PCM 2668 after 20 hrs by microbroth dilution method; type: functional; conditions: PCM 2668, 20 h; in short: as §1
Staphylococcus aureus [4] = test: Antibacterial activity against Staphylococcus aureus MN8 assessed as reduction in CFU/ml by <3 logs after 24 hrs; type: functional; conditions: MN8, 24 h
Staphylococcus aureus [5] = test: Antibacterial activity against Staphylococcus aureus CDC587 assessed as reduction in CFU/ml by <3 logs after 24 hrs; type: functional; conditions: CDC587, 24 h
Staphylococcus aureus [6] = test: Antibacterial activity against Staphylococcus aureus MNPE assessed as reduction in CFU/ml by <3 logs after 24 hrs; type: functional
Staphylococcus aureus [7] = test: Antibacterial activity against Staphylococcus aureus MW2 assessed as reduction in CFU/ml by <3 logs after 24 hrs; type: functional; conditions: MW2, 24 h
Staphylococcus aureus [8] = test: Antibacterial activity against Staphylococcus aureus LAC assessed as reduction in CFU/ml by <3 logs after 24 hrs; type: functional
[9] = Hemolytic activity in human blood cells at 5 ug/mL after 48 hrs by photometric method; type: ADME, cell-based, Erythrocyte; conditions: read-out: Activity

| SMILES | MIC (Pseudomonas aeruginosa) [µg/mL] | MIC (Salmonella bongori) [µg/mL] | MIC (Staphylococcus aureus [1]) [µg/mL] | MIC (Klebsiella pneumoniae) [µg/mL] | MIC (Escherichia coli) [µg/mL] | MIC (Enterobacter cloacae) [µg/mL] | MIC (Enterococcus faecalis) [µg/mL] | MIC (Proteus vulgaris) [µg/mL] | MIC (Staphylococcus aureus [4]) [µg/mL] | MIC (Staphylococcus aureus [5]) [µg/mL] | MIC (Staphylococcus aureus [6]) [µg/mL] | MIC (Staphylococcus aureus [7]) [µg/mL] | MIC (Staphylococcus aureus [8]) [µg/mL] | hemolysis at 1 h [2] [%] | hemolysis at 1 h, 60 ug/mL [3] [%] | hemolysis at 48 h, 5 ug/mL [9] [%] |
| --- | --- | --- | --- | --- | --- | --- | --- | --- | --- | --- | --- | --- | --- | --- | --- | --- |
| COc1cc(OC)c(C2=CC(=O)c3ccccc3C2=O)c(OC)c1 | 250 (≈ 771 µM) | 250 (≈ 771 µM) | 250 (≈ 771 µM) | 250 (≈ 771 µM) | 250 (≈ 771 µM) | 250 (≈ 771 µM) |  |  |  |  |  |  |  |  |  |  |
| COc1cc(NC(C)=O)ccc1C1=CC(=O)c2ccccc2C1=O | 250 (≈ 778 µM) | 250 (≈ 778 µM) | 15.6 (≈ 48.5 µM) | 250 (≈ 778 µM) | 250 (≈ 778 µM) | 250 (≈ 778 µM) |  |  |  |  |  |  |  | ≤ 2 |  |  |
| CN(C)c1ccc(C2=CC(=O)c3ccccc3C2=O)cc1 | 250 (≈ 901 µM) | 125 (≈ 451 µM) | 125 (≈ 451 µM) | 62.5 (≈ 225 µM) | 125 (≈ 451 µM) | 250 (≈ 901 µM) |  | 250 (≈ 901 µM) |  |  |  |  |  |  |  |  |
| O=C1C=C(c2ccc(N(Cc3ccccc3)Cc3ccccc3)cc2)C(=O)c2ccccc21 | 250 (≈ 582 µM) | 250 (≈ 582 µM) | 250 (≈ 582 µM) | 250 (≈ 582 µM) | 250 (≈ 582 µM) | 250 (≈ 582 µM) | 250 (≈ 582 µM) |  |  |  |  |  |  |  |  |  |
| COc1cc2ccc(C3=CC(=O)c4ccccc4C3=O)cc2cc1OC | 500 (≈ 1450 µM) | 500 (≈ 1450 µM) | 500 (≈ 1450 µM) | 500 (≈ 1450 µM) | 500 (≈ 1450 µM) | 500 (≈ 1450 µM) |  |  |  |  |  |  |  |  |  |  |
| O=C1C=C(N[C@@H](Cc2c[nH]c3ccccc23)C(=O)O)C(=O)c2ccccc21 | 500 (≈ 1390 µM) | 500 (≈ 1390 µM) | 62.5 (≈ 173 µM) | 500 (≈ 1390 µM) | 500 (≈ 1390 µM) | 500 (≈ 1390 µM) | 500 (≈ 1390 µM) | 500 (≈ 1390 µM) |  |  |  |  |  |  |  |  |
| O=C1C=C(N[C@@H](C(=O)O)c2ccccc2)C(=O)c2ccccc21 | 500 (≈ 1630 µM) | 500 (≈ 1630 µM) | 250 (≈ 814 µM) | 500 (≈ 1630 µM) | 500 (≈ 1630 µM) | 500 (≈ 1630 µM) | 500 (≈ 1630 µM) |  |  |  |  |  |  |  |  |  |
| O=C1C=C(N2CCC[C@H]2C(=O)O)C(=O)c2ccccc21 | 250 (≈ 922 µM) | 250 (≈ 922 µM) | 31.2 (≈ 115 µM) | 250 (≈ 922 µM) | 250 (≈ 922 µM) | 250 (≈ 922 µM) | 250 (≈ 922 µM) | 500 (≈ 1840 µM) |  |  |  |  |  |  |  |  |
| CC1=CC(=O)c2ccccc2C1=O [MENADIONE] |  |  |  |  |  |  |  |  | 3 (≈ 17.4 µM) | 3 (≈ 17.4 µM) | 3 (≈ 17.4 µM) | 3 (≈ 17.4 µM) | 3 (≈ 17.4 µM) |  |  | 3.5 |
| O=C1C=CC(=O)c2ccccc21 [NAPHTHOQUINONE] | 125 (≈ 790 µM) | 125 (≈ 790 µM) | 31.2 (≈ 197 µM) | 250 (≈ 1580 µM) | 125 (≈ 790 µM) | 250 (≈ 1580 µM) | 125 (≈ 790 µM) |  |  |  |  |  |  |  |  |  |
| CN(C)[C@@H]1C(O)=C(C(N)=O)C(=O)[C@@]2(O)C(O)=C3C(=O)c4c(O)cccc4[C@@](C)(O)[C@H]3C[C@@H]12 [TETRACYCLINE] | 15.6 (≈ 35.1 µM) | 3.9 (≈ 8.78 µM) | 7.8 (≈ 17.6 µM) | 15.6 (≈ 35.1 µM) | 0.5 (≈ 1.13 µM) | 7.8 (≈ 17.6 µM) | 31.2 (≈ 70.2 µM) | 7.8 (≈ 17.6 µM) |  |  |  |  |  |  |  |  |

More lines, in order of falling MIC (Pseudomonas aeruginosa), values ahead:

| MIC (Pseudomonas aeruginosa) [µg/mL] | MIC (Salmonella bongori) [µg/mL] | MIC (Staphylococcus aureus [1]) [µg/mL] | MIC (Klebsiella pneumoniae) [µg/mL] | MIC (Escherichia coli) [µg/mL] | MIC (Enterobacter cloacae) [µg/mL] | MIC (Enterococcus faecalis) [µg/mL] | MIC (Proteus vulgaris) [µg/mL] | MIC (Staphylococcus aureus [4]) [µg/mL] | MIC (Staphylococcus aureus [5]) [µg/mL] | MIC (Staphylococcus aureus [6]) [µg/mL] | MIC (Staphylococcus aureus [7]) [µg/mL] | MIC (Staphylococcus aureus [8]) [µg/mL] | SMILES | hemolysis at 1 h [2] [%] | hemolysis at 1 h, 60 ug/mL [3] [%] | hemolysis at 48 h, 5 ug/mL [9] [%] |
| --- | --- | --- | --- | --- | --- | --- | --- | --- | --- | --- | --- | --- | --- | --- | --- | --- |
| 500 (≈ 1930 µM) | 500 (≈ 1930 µM) | 62.5 (≈ 241 µM) | 500 (≈ 1930 µM) | 250 (≈ 964 µM) | 500 (≈ 1930 µM) | 250 (≈ 964 µM) | 500 (≈ 1930 µM) |  |  |  |  |  | COC(=O)[C@H](C)NC1=CC(=O)c2ccccc2C1=O |  |  |  |
| 500 (≈ 1830 µM) | 500 (≈ 1830 µM) | 500 (≈ 1830 µM) | 500 (≈ 1830 µM) | 500 (≈ 1830 µM) | 500 (≈ 1830 µM) | 500 (≈ 1830 µM) | 500 (≈ 1830 µM) |  |  |  |  |  | CC(C)[C@H](NC1=CC(=O)c2ccccc2C1=O)C(=O)O |  |  |  |
| 500 (≈ 1610 µM) | 500 (≈ 1610 µM) | 62.5 (≈ 201 µM) | 500 (≈ 1610 µM) | 250 (≈ 806 µM) | 500 (≈ 1610 µM) |  | 500 (≈ 1610 µM) |  |  |  |  |  | O=C1C(c2ccccc2)=C(c2ccccc2)C(=O)c2ccccc21 |  |  |  |
| 500 (≈ 1910 µM) | 500 (≈ 1910 µM) | 500 (≈ 1910 µM) | 500 (≈ 1910 µM) | 500 (≈ 1910 µM) | 500 (≈ 1910 µM) |  | 500 (≈ 1910 µM) |  |  |  |  |  | Cc1ccc(C2=CC(=O)c3ccccc3C2=O)cc1C |  |  |  |
| 500 (≈ 1810 µM) | 500 (≈ 1810 µM) | 15.6 (≈ 56.5 µM) | 500 (≈ 1810 µM) | 500 (≈ 1810 µM) | 500 (≈ 1810 µM) |  | 500 (≈ 1810 µM) |  |  |  |  |  | Cc1cc(C)c(C2=CC(=O)c3ccccc3C2=O)c(C)c1 |  |  |  |
| 250 (≈ 1070 µM) | 250 (≈ 1070 µM) |  |  |  |  |  |  |  |  |  |  |  | O=C1C=C(c2ccccc2)C(=O)c2ccccc21 |  |  |  |
| 250 (≈ 858 µM) | 250 (≈ 858 µM) | 7.8 (≈ 26.8 µM) | 250 (≈ 858 µM) | 250 (≈ 858 µM) | 250 (≈ 858 µM) |  |  |  |  |  |  |  | Cc1cc(N(C)C)ccc1C1=CC(=O)c2ccccc2C1=O | ≤ 2 | 2 |  |
| 250 (≈ 813 µM) | 250 (≈ 813 µM) | 7.8 (≈ 25.4 µM) | 250 (≈ 813 µM) | 250 (≈ 813 µM) | 250 (≈ 813 µM) |  |  |  |  |  |  |  | COc1cc(N(C)C)ccc1C1=CC(=O)c2ccccc2C1=O |  |  |  |
| 250 (≈ 849 µM) | 250 (≈ 849 µM) | 15.6 (≈ 53 µM) | 250 (≈ 849 µM) | 250 (≈ 849 µM) | 250 (≈ 849 µM) |  |  |  |  |  |  |  | COc1ccc(C2=CC(=O)c3ccccc3C2=O)c(OC)c1 | ≤ 2 |  |  |
| 250 (≈ 1000 µM) | 250 (≈ 1000 µM) | 62.5 (≈ 251 µM) | 250 (≈ 1000 µM) | 250 (≈ 1000 µM) | 250 (≈ 1000 µM) |  |  |  |  |  |  |  | O=C1C=C(Nc2ccccc2)C(=O)c2ccccc21 |  |  |  |
